Calls of active or inactive are those of the source. The rule behind the calls is not given here.
Assays:
[1] = Inhibition of ATRA hydroxylase in Syrian golden hamster liver microsome assessed ATRA metabolism using [11.12-3H]-ATRA; assay type: microsomes, Mesocricetus auratus
In short: (§1)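 Microsomes from male Syrian golden hamster liver, or from T47D cells pretreated with 1 µM ATRA. Incubation in 0.1 M phosphate buffer pH 7.4 with NADPH, MgCl2 and BSA, inhibitor in DMSO; 3 min preincubation at 37 °C, then [11,12-3H]-ATRA for 30 min at 37 °C under oxygen. Ethyl acetate extraction, reverse-phase HPLC with radiometric detection; percent polar metabolites; IC50 from dose-response curves.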

[2] = biological target: T1, Retinoic acid receptor alpha (Homo sapiens, UniProt P10276); assay: Displacement of [11,12-3H]ARTA from RARalpha
T1 sequence (P10276 whole entry): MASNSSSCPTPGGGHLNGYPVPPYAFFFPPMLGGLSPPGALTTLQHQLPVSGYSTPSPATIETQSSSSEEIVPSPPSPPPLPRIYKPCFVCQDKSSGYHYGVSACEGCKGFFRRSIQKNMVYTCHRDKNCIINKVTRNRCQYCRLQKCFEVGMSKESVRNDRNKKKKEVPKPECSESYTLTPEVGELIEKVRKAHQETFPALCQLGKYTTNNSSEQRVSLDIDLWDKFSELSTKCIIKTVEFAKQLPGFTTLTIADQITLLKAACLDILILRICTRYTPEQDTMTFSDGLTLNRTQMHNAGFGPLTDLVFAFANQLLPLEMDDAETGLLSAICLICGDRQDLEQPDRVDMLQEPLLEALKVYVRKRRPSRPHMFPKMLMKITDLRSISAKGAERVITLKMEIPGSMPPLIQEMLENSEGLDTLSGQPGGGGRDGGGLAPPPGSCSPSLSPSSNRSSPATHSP
In short: (§2)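 Recombinant S-Tag RARα, RARβ or RARγ fusion protein extracts (10-30 µg/mL total protein) in HEPES pH 7.9 binding buffer. Incubated with 1 nM [3H]all-trans-RA and 0-500 nM test compound for 3 h at 27 °C.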

[3] = system: MCF7; assay: Reduction of tumor growth in MCF7 cells xenografted ovariectomized mouse at 0.033 mmol/kg, sc for 6 weeks relative to control; assay type: functional, Homo sapiens; design: scale not given: the % may be the effect or the level left
In short: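 Female ovariectomized nude mice received estrogen pellets. MCF-7 cells (2 × 10^6 in Matrigel) were injected sc into both flanks and grown 4-5 weeks to 200-300 mm3. Groups of n = 5 were dosed sc once daily, 6 days/week for 6 weeks, vehicle 0.3% HPC, 200 µL. Tumors were measured weekly by caliper, volume = (4/3)πr1²r2, and change was compared with vehicle controls.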

[4] = system: MDA-MB-231; assay: Growth inhibition of human MDA-MB-231 cells up to 10 uM after 6 days by MTT assay; assay type: functional, cell-based
[5] = biological target: T2, Retinoic acid receptor beta (Homo sapiens, UniProt P10826); assay: Displacement of [11,12-3H]ARTA from RARbeta; in short: as §2
T2 sequence (P10826 whole entry): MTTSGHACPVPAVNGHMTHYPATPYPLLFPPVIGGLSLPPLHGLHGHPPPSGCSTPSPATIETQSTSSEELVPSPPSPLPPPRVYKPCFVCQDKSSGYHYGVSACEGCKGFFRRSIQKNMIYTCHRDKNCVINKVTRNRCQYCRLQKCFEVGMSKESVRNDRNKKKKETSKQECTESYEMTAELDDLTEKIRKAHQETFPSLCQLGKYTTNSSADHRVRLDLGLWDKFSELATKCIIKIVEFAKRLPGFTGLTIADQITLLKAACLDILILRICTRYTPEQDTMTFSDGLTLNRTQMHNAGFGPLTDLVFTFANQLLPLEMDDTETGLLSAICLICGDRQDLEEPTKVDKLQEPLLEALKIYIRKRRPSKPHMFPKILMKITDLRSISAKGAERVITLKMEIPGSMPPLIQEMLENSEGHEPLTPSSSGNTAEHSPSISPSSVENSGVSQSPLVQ

[6] = biological target: T3, Cytochrome P450 26A1 (Homo sapiens, UniProt O43174); assay: Inhibition of ATRA-induced CYP26 in human T47D cell microsome assessed as ATRA metabolism using [11.12-3H]-ATRA; assay type: functional, microsomes; in short: as §1
T3 sequence (O43174 whole entry): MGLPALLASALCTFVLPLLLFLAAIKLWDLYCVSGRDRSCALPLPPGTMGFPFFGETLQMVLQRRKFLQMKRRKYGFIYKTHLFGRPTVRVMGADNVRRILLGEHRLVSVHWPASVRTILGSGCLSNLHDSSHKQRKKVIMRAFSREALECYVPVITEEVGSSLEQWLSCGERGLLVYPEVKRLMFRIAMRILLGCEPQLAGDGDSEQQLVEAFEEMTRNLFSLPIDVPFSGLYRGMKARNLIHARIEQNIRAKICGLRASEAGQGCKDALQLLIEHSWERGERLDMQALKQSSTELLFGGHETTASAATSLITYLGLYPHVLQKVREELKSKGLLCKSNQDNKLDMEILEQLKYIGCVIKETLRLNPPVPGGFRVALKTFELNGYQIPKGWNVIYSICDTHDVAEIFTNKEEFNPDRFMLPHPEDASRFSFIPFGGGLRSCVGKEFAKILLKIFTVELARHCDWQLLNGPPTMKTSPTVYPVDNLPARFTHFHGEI

[7] = system: LNCaP; assay: Growth inhibition of human LNCaP cells after 6 days by MTT assay; assay type: functional, cell-based; conditions: 144 h
In short: (§3)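 LNCaP cells (1 × 10^4) on poly-L-lysine-coated wells, attached 36 h; PC-3 cells (1 × 10^4), uncoated, attached 24 h; both in RPMI 1640. Treated with a concentration range of drug for 6 days, medium changed every 3 days. MTT read-out at 540 nm; IC50 by nonlinear regression from at least two experiments.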

[8] = Displacement of [11,12-3H]ARTA from RARgamma; design: species or system Homo sapiens
In short: as §2, with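 “°C. Nonspecific binding measured with a 200-fold excess of unlabeled RA; IC50 from dose-response curves, at least two experiments.” for “°C.”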

[9] = system: T47D; assay: Induction of apoptosis in human T47D cells at 1 uM for 6 days by TUNEL assay; assay type: functional, cell-based
In short: (§4)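 MCF-7 or T47D cells exposed to 1 µM compound for 6 days, then trypsinized, fixed in 1% paraformaldehyde and stored in 70% ethanol at -20 °C overnight. TdT/BrdUTP labeling (APO-BRDU TUNEL), fluorescein anti-BrdU plus PI/RNase stain; apoptotic cells counted by flow cytometry.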

[10] = biological target: T3, Cytochrome P450 26A1; assay: Inhibition of ATRA-induced CYP26 in human T47D cells assessed as ATRA metabolism using [11.12-3H]-ATRA; assay type: functional, cell-based
In short: (§5)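 MCF-7 or T47D cells (1 × 10^6 per well) induced with 1 µM ATRA for 12-15 h, washed, then given inhibitor (0.0001-10 µM, ethanol stock) plus 0.001 µM [11,12-3H]-ATRA for 5 h. Media and cells extracted with ethyl acetate; metabolites measured by reverse-phase HPLC with radiometric detection; IC50 from dose-response curves.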

[11] = system: MCF7; assay: Induction of apoptosis in human MCF7 cells at 1 uM for 6 days by TUNEL assay; assay type: functional, cell-based; in short: as §4
[12] = system: T47D; assay: Growth inhibition of human T47D cells after 6 days by MTT assay; assay type: functional, cell-based; conditions: 144 h
In short: (§6)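 MCF-7 (IMEM, 5% FBS) or T47D (RPMI 1640, 10% FBS) cells, 1 × 10^4 per well, adhered ~18 h, then exposed to 0.0001-10 µM drug (ethanol) for 6 days with media and drug renewed on day 4. MTT for 2 h, formazan dissolved in DMSO, A540. Triplicate wells, 2-3 experiments; IC50 by nonlinear regression.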

[13] = biological target: T3, Cytochrome P450 26A1; assay: Inhibition of ATRA-induced CYP26 in human MCF7 cells assessed ATRA as metabolism using [11.12-3H]-ATRA; assay type: functional, cell-based; in short: as §5
[14] = system: MCF7; assay: Growth inhibition of human MCF7 cells after 6 days by MTT assay; assay type: functional, cell-based; conditions: MCF7, 144 h; in short: as §6
[15] = system: LNCaP; assay: Induction of cell differentiation in human LNCaP cells after 6 days; assay type: functional, cell-based
In short: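 LNCaP cells given 1 µM compound, alone or with 1 µM ATRA, for 6 days. Lysates (50 µg) run on 10% SDS-PAGE and Western blotted with anti-cytokeratin 8/18, β-actin as control. ECL detection; band intensity by densitometry taken as the differentiation marker.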

[16] = system: PC-3; assay: Growth inhibition of human PC3 cells after 6 days by MTT assay; assay type: functional, cell-based; conditions: PC-3, 144 h; in short: as §3
[17] = system: MDA-MB-231; assay: Growth inhibition of human MDA-MB-231 cells after 6 days by MTT assay; assay type: functional, cell-based; conditions: MDA-MB-231, 144 h

SMILES	IC50 [1] [nM]	IC50 [2] [nM]	IC50 [5] [nM]	IC50 [8] [nM]	further results
CC(=O)N1CCN(c2ccc(OCC3COC(Cn4ccnc4)(c4ccc(Cl)cc4Cl)O3)cc2)CC1 (stereo unspecified) [KETOCONAZOLE]	34000				
CC1=C(/C=C/C(C)=C/C=C/C(C)=C/C(=O)O)C(C)(C)CCC1n1ccnc1 (racemic)	2.33	20	175	45	Activity [3]: 85.2%; Activity [4]: inactive; IC50 [6]: 2.4 nM; IC50 [7]: 10000 nM; Activity [9]: Active; IC50 [10]: 6.3 nM; Ki [1]: 0.22 nM; Activity [11]: Active; IC50 [12]: 3 nM; IC50 [13]: 10.9 nM; IC50 [14]: 490 nM; Activity [15]: Active; IC50 [16]: 7700 nM
CC1=C(/C=C/C(C)=C/C=C/C(C)=C/C(=O)O)C(C)(C)CCC1n1cnnc1 (racemic)	46.7	410	250	300	
COC(=O)/C=C(C)/C=C/C=C(C)/C=C/C1=C(C)C(=N/O)/CCC1(C)C	23				
CC1=C(/C=C/C(C)=C/C=C/C(C)=C/C(=O)n2cncn2)C(C)(C)CCC1	51.7	20	90	80	
CC1=C(/C=C/C(C)=C/C=C/C(C)=C\C(=O)O)C(C)(C)CCC1n1ccnc1 (racemic)	119	100	175	65	Ki [1]: 4.12 nM
COC(=O)/C=C(C)/C=C/C=C(C)/C=C/C1=C(C)[C@H](n2ccnc2)CCC1(C)C (stereo in doubt; (+)-5)					IC50 [6]: 800 nM; IC50 [10]: 6000 nM
COC(=O)/C=C(C)/C=C/C=C(C)/C=C/C1=C(C)C(n2cnnc2)CCC1(C)C (racemic)	21.7				
CC1=C(/C=C/C(C)=C/C=C/C(C)=C/C(=O)n2ccnc2)C(C)(C)CCC1	61.2	> 1000	500	500	IC50 [17]: 7000 nM
COC(=O)/C=C(C)/C=C/C=C(C)/C=C/C1=C(C)C(n2cncn2)CCC1(C)C (racemic)	2				

From ChEMBL document CHEMBL1149300, “Novel retinoic acid metabolism blocking agents endowed with multiple biological activities are efficient growth inhibitors of human breast and prostate cancer cells in vitro and a human breast tumor xenograft in nude mice” (J Med Chem, 2004)
